Screening data (PubChem BioAssay)
A selection: hits, their analogues and other compounds. The true share with any hit is near 4.1%.
MC4R antagonist: antagonists of human melanocortin 4 receptor (MC4R); P32245; MC4R-expressing cells, MTII-stimulated cAMP, LANCE TR-FRET; inhibition, % at 6.5 µM; 0.48% of 360,000 active;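 active means inhibition above its plate's cutoff, the mean of tested wells on that plate plus 3 SD, cut at about 29% in these data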;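 further: 0% = Melanotan II alone and 100% = Melanotan II plus saturating MCL0020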
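Assay system: human MC4R-expressing U2OS cells; reagent: Melanotan II stimulation of cells; dosing: 6.5 µM single dose; timing: compound 30 min, challenge 1 h, detection 1 h; signal: TR-FRET cAMP assay; replicates: one well per compound, no replicates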
MC4R ag barr: activates human MC4R beta-arrestin recruitment. 0.98% of 360,000 active. U2OS MC4R beta-arrestin complementation, luminescence; percent of melanotan II response, DMSO zero. activation, % at 8.9 µM;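 active means activation above a per-plate cutoff, the mean activation of sample wells on that plate plus 3 SD, cut at about 8% in these data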
SMARCA2 act: SMARCA2 function activation, primary screen. MG213 cells, MMTV-luciferase reporter, dexamethasone, overnight. activation, % at 9.1 µM. 1% of 370,000 active. AID 652017; in the data active means activation above about 7.8%;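 further: 0% = vehicle wells and 100% = reference activator wells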
MPTP inh: inhibitors of mitochondrial permeability transition pore. isolated mouse mitochondria, Ca2+ swelling absorbance, 30 min. inhibition, % at 10 µM. 1.4% of 360,000 active;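 active means inhibition of 50% or more, scaled per plate between neutral and stimulator controls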;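 further: 0% = DMSO wells given calcium and 100% = 1 mM EGTA wells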
ATG4B inhibitor: inhibitors of human ATG4B cysteine protease | Q9Y4P1 | 0.51% of 340,000 active | ATG4B cleavage of LC3-PLA2, NBD-HPC fluorescence, 1 h | inhibition, % at 8.33 µM | AID 504462; in the data active means inhibition above about 40%
Target sequence (Q9Y4P1 whole entry, looked up): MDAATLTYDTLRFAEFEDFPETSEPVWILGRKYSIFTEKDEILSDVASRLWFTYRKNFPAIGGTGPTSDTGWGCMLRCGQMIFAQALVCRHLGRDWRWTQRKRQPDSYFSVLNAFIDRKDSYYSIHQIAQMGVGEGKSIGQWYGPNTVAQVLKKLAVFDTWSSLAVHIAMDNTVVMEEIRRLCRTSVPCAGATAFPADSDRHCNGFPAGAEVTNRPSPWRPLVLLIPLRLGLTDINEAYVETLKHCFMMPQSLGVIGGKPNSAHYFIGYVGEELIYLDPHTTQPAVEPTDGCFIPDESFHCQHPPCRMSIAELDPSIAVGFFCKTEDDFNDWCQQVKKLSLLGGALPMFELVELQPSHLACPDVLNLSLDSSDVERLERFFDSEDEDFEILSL
MPTP counter: mitochondrial membrane potential, counter-screen. 78% of 5,000 active. inhibition, % at 10 µM. shares compounds with MPTP inh. isolated mitochondria, Rhodamine 123 fluorescence; in the data active means inhibition above about 22%;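 further: 0% = DMSO vehicle and 100% = positive control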
MPTP swell DR: dose response confirmation of mitochondrial permeability transition pore inhibitors; IC50, µM; isolated mitochondria swelling, absorbance; 58% of 780 active; shares compounds with MPTP inh; in the data active means IC50 below about 20 µM
MPTP cs DR: active in counter-screen for permeability transition pore inhibitors | shares compounds with MPTP inh | isolated mitochondria counterscreen, fluorescence read-out | IC50, µM | 49% of 780 active | AID 651564; in the data active means IC50 below about 80 µM
The depositor's hits bear a star; i = inactive; nt = no result shown.

SMILES	MC4R antagonist	MC4R ag barr	SMARCA2 act	MPTP inh	ATG4B inhibitor	MPTP counter	others
CCCN(CCC)CC(O)Cn1cc(/C=C/C(=O)c2cccs2)c2ccccc21 (stereo unspecified)	-6	1	-1	74*	-7	-16
CC(C)(C)c1nc(NC(=O)Nc2ccccc2)sc1Br	6	-4	-6	94*	17	80*
O=C(c1ccccc1Cl)N1CCC(Oc2cccnc2)CC1	nt	nt	1	nt	nt	nt
C=CS(=O)(=O)N(Cc1ccc(F)cc1)C(=C)C(=O)OC	nt	nt	-12	nt	nt	nt
Fc1cccc(/C=N/NC(=S)Nc2ccccc2Cl)c1	-8	2	6	3	4	nt
COc1ccc(N2CCN(CC(=O)Nc3ncc(C)s3)CC2)cc1	1	0	0	-1	-7	nt
CCN=C1NC(CCc2ccccc2)C(C(=O)OC)=C(C)N1Cc1ccccc1C(F)(F)F (stereo unspecified)	nt	nt	-1	nt	nt	nt
COc1cccc(C(=O)N[C@H](C(=O)N2CCC[C@H]2C(=O)NCc2ccccc2)C(C)C)c1	nt	nt	7	nt	nt	nt
O=C(NC1CCCCN(Cc2cccc(C(F)(F)F)c2)C1=O)c1ccc(-c2ccccc2)cc1 (stereo unspecified)	nt	nt	-3	nt	nt	nt
O=[N+]([O-])c1cc(S(=O)(=O)Nc2cccc(C(F)(F)F)c2)ccc1-n1nnc2ccccc21	-1	1	0	92*	12	84*
COc1ccc(CNC(=O)c2c(O)c3cccc4c3n(c2=O)CCC4)cc1	0	-2	-1	81*	-1	-14
Cc1c(Cl)cccc1NCC(=O)Nc1ccc(Cl)cc1F	-4	3	-3	57*	5	57*
CC1(C)CC(=O)C=C(C#CC2CC2)C1	nt	nt	1	nt	nt	nt
O=C(Nc1cccc(Br)c1)c1ccc(CSc2ccccc2)cc1	0	3	-1	67*	18	77*
CC(=O)C1(C(=O)Nc2cc(C)cc(C)c2)CC(c2ccccn2)=NO1 (stereo unspecified)	nt	nt	-5	nt	nt	nt
CCCSc1nc2c(c(=O)[nH]c(=O)n2C)n1Cc1ccc(C)cc1	-9	-1	-2	13	3	nt
O=C(NN=Cc1ccccc1C(F)(F)F)c1cc(-c2ccc(Cl)cc2)n[nH]1	nt	nt	-5	nt	nt	nt
CN(Cc1ccccc1)c1nc(-c2cccc([N+](=O)[O-])c2)nc2ccccc12	4	-1	0	67*	3	1	MPTP swell DR=19*;MPTP cs DR=>80
C#CCN(Cc1cccc(F)c1)C(=O)c1nnc2c3cc(F)ccc3n(S(=O)(=O)c3ccc(OC)cc3)c2n1	nt	nt	-3	nt	nt	nt
CC(=O)c1c(C)[nH]c(C(=O)OCC(=O)Nc2cccc(S(=O)(=O)N(C)C)c2)c1C	7	-2	-2	-1	-6	nt
CC1=NN(c2nc(-c3ccc(Cl)cc3)cs2)C(=O)C1	0	-1	4	60*	3	17	MPTP swell DR=13*;MPTP cs DR=<2.5*
COc1ccc(COCC(O)CN2CCC(CN3C(=O)c4cccc5cccc(c45)C3=O)CC2)cc1OC (stereo unspecified)	1	0	-3	90*	-26	18	MPTP swell DR=6.3*;MPTP cs DR=46*
CC(C)C[C@@H]1COc2cc(N3CCCC3)ccc2S(=O)(=O)N1	nt	nt	-5	nt	nt	nt
CC(=O)c1cccc(Nc2nc(-c3cccc([N+](=O)[O-])c3)cs2)c1	2	0	5	94*	10	76*
O=C(Nc1ccc([N+](=O)[O-])cc1)N1CCCCCC1	6	-3	0	62*	-3	96*
CC(C)=CCc1c(O)cc2oc3c(CC=C(C)C)c(O)c(O)c(CC=C(C)C)c3c(=O)c2c1O	8	2	-4	92*	19	7
O=C(Nc1ccc(Oc2ncnc3cc(Cl)ccc23)nc1)Nc1cccc(C(F)(F)F)c1	-1	1	-5	90*	0	25*
CC(C)N1CCc2c(sc(NC(=O)c3ccco3)c2C(N)=O)C1	0	-3	1	-1	2	nt
Nc1nc2ccc(Cl)cc2cc1C(=O)NCCc1c[nH]c2ccccc12	nt	nt	nt	84*	nt	91*
COc1ccc(Nc2nc(S(=O)(=O)c3ccc(C)cc3)c(Cl)s2)cc1	9	0	-3	59*	-11	76*
